Measured values pooled from the literature.
Lines come from different studies, so protocols differ. pIC50: −log10 of the molar value.
Observed: cell growth or viability

CN(C)C(=O)Nc1nc2c(Cl)cc(Cl)cc2c(=O)n1-c1ccccc1
pIC50 (NIH3T3; MTT; 48 h): 4.42

CC(=O)Nc1ccc(O)cc1
pIC50 (NIH3T3; 96 h): 4.18

CC1=CC(=O)C(C(C)C)=CC1=O
pIC50 (U-251; SRB; 48 h): 4.43

NNc1nc2ccc(Br)cc2c(=O)n1-c1ccccc1
pIC50 (NIH3T3; MTT; 48 h): 3.99

Cc1c(C)c2c(c(C)c1O)CCC(C)(COc1ccc(CC3SC(=O)NC3=O)cc1)O2 (stereo not shown)
pIC50 (NIH3T3; 96 h): 4.43

COc1cc(C(=O)c2nc(-c3ccnc4[nH]ccc34)c[nH]2)cc(OC)c1OC
pIC50 (PC-3; MTS; 72 h): 7.52

O=C(NO)Nc1nc2ccc(Br)cc2c(=O)n1-c1ccccc1
pIC50 (NIH3T3; MTT; 48 h): 3.91

O=C1Nc2ccccc2/C1=N/N=C/c1cccc([N+](=O)[O-])c1
IC50 (HUVEC; MTT; 48 h): 119 µg/mL

NNc1nc2c(Cl)cc(Cl)cc2c(=O)n1-c1ccc(F)cc1
pIC50 (NIH3T3; MTT; 48 h): 4.13

COc1c(Cl)cccc1Nc1c(-c2ccncc2OC[C@@H]2COCCO2)[nH]c2c1C(=O)NCC2
pIC50 (NCI-H2170; ATP luminescence): 7.61

C=CCn1c(=O)c2cnc(Nc3ccc(N4CCN(C)CC4)cc3)nc2n1-c1ccc2c(n1)[C@@](O)(CC)CC2
pIC50 (NCI-H1048; ATP luminescence; 72 h): 6.51

O[C@@H]1[C@@H](O)[C@H](Nc2cc3cccnc3c3ncccc23)OC[C@H]1O
pIC50 (HFF-1; MTT; 48 h, dark): 4.37

CN(C)C(=O)c1cc2cnc(Nc3ccc(-c4ccc5c(=O)cc(N6CCOCC6)oc5c4)cc3)nc2n1C1CCCC1
pIC50 (Kelly; ATP luminescence; 72 h): 6.72

CCOc1cc2ncc(C#N)c(Nc3ccc(OCc4ccccn4)c(Cl)c3)c2cc1NC(=O)/C=C/CN(C)C
pIC50 (NCI-H2170; ATP luminescence): 8.24

COc1ccccc1/C=N/N=C1\C(=O)Nc2ccccc21
IC50 (HUVEC; MTT; 48 h): 112 µg/mL

O=C(Nc1ccc(-c2ccc3ncn(Cc4ccccc4)c(=O)c3c2)cn1)c1ccc(F)cc1
pIC50 (A549; CCK-8; 72 h): < 5.00
